Only some compounds are listed: those with a hit (about 3.5% of all), similar ones and a draw of the others.
RGS4 inh – human RGS4 inhibition. P49798. HEK293 M3R/RGS4 inducible, Fluo-4 calcium flux; stronger effect = higher value; triggered by carbachol at its EC20. B-score at 10 µM. 0.45% of 310,000 active. AID 463165;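 active means B-score, a plate-corrected calcium signal, over three deviations above library mean, with baseline fluorescence within five deviations of library mean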;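 further: RGS4 expression induced by doxycycline in cells with stable M3 receptor; B-score is computed from the integrated fluorescence ratio over baseline after carbachol; higher B-score means a larger calcium signal and so more RGS4 inhibition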
Target sequence (P49798 whole entry, looked up): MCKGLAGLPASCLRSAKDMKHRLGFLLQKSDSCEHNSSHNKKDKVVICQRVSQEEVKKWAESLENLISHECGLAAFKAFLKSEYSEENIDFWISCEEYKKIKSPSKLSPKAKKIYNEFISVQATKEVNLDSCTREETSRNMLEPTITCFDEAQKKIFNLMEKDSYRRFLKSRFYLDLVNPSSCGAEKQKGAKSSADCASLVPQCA
MrgX1 ag – agonists of human MrgX1 receptor; B-score at 10 µM; Q96LB2; 0.44% of 310,000 active; MrgX1-HEK293 cells, Fluo-4 calcium fluorescence, agonist mode; stronger effect = higher value;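 active means calcium response B-score plate-corrected fluorescence ratio at least 3 library SD, with starting fluorescence B-score inside 5 SD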
Target sequence (Q96LB2 whole entry, looked up): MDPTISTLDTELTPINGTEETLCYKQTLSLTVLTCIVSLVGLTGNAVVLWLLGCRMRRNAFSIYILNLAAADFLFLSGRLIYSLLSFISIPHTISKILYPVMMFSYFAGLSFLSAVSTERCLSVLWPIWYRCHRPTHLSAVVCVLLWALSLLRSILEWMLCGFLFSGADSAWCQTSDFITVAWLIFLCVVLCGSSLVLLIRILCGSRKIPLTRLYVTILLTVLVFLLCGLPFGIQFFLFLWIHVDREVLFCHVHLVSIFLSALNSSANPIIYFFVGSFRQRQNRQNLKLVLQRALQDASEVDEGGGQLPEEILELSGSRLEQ
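Test system: HEK293 cells stably expressing human MrgX1 receptor; amount: 15,000 cells per well; doses: compound delivered in addition one of three; times: overnight plating before 1 h dye loading; detection: Fluo-4 NW calcium-flux fluorescence, kinetic read; read-out basis: B-scored fluorescence response ratio; controls: positive and negative controls per plate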
MrgX1 PAM – human MrgX1 positive allosteric modulation, primary screen; 0.63% of 310,000 active; B-score at 10 µM; MrgX1-HEK293, Fluo-4 calcium flux, FDSS; stronger effect = higher value; Q96LB2;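 active means plate-corrected calcium response at least 3 library SD above typical, normal starting fluorescence, not activating the receptor alone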;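 further: compound read alongside a low EC10 to EC30 dose of BAM8-22 agonist; peak minus trough fluorescence over baseline measured at the second addition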
RGS4 pot – potentiators or activators of RGS4; HEK293 M3R/inducible RGS4, carbachol calcium flux Fluo4; stronger effect = lower value; B-score at 10 µM; 0.92% of 310,000 active;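 active means B-score of the integrated calcium signal more than 4 SD below the library mean, with starting fluorescence not abnormally high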;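 further: negative B-score means reduced calcium response which marks RGS4 activation or potentiation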
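Detection: kinetic calcium fluorescence imaging with Fluo4-AM dye, 2 µM / Material: HEK293 cells with stable M3R and inducible RGS4 / Schedule: recording 10 s baseline at 1 Hz, 100 s post-agonist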
MrgX1 antagonist – human MrgX1 receptor antagonism, primary screen | Q96LB2 | MRGX1-HEK293 calcium flux, Fluo-4, BAM8-22 antagonism; stronger effect = lower value | B-score at 10 µM | 1.3% of 310,000 active;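 active means calcium-response B-score plate-corrected more than 3 library SD below zero, starting fluorescence within 5 deviations, no agonist response on first addition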;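 further: peak minus trough fluorescence over baseline after final BAM8-22 challenge near maximal dose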
Active calls of the source: *; i = inactive; nt = no result shown.

SMILES | RGS4 inh | MrgX1 ag | MrgX1 PAM | RGS4 pot | MrgX1 antagonist
Oc1[nH]c2ccc(Br)cc2c1N=Nc1ccc(C(F)(F)F)cn1 | i | i | i | i | i
NS(=O)(=O)c1ccc(Nc2c([N+](=O)[O-])cncc2[N+](=O)[O-])cc1 | i | 35* | i | i | i
COC(=O)c1cccc(NC(=O)CCNC(=O)c2ccc([N+](=O)[O-])cc2)c1 | i | i | i | i | -7.8*
CCOC(=O)c1sc2cc([N+](=O)[O-])cc(SCC(=O)OC)c2c1N | i | i | i | i | -5.7*
CNS(=O)(=O)c1cccc(C(=O)OCc2cc(=O)n3cc(Br)ccc3n2)c1 | i | i | i | i | i
CC(C)C(=O)NC(=S)Nc1ccc(S(=O)(=O)N(C)Cc2ccccc2)cc1 | i | i | i | -7* | i
Cn1c(=O)c(C(=O)NNC(=O)c2ccccc2Br)c(O)c2ccccc21 | i | i | 8.4* | i | i
O=C(/C=C/c1ccccc1)NC(=S)Nc1ccc2c3c(cccc13)CC2 | i | i | i | i | -14*
O=C(Cn1c(=O)n(-c2ccccc2)c(=O)n1CC(=O)N1CCCCC1)N1CCCCC1 | i | 36* | i | i | i
CCc1ccc(OCC(=O)NNC(=S)NC(=O)C2CC2)c(Br)c1 | i | i | i | i | i
O=C(O)Cc1ccc(NC(=O)C2CC=CCC2C(=O)O)cc1 (configuration not stated) | i | i | i | i | -8.3*
Cc1cc(C)c(C#N)c(SCC(=O)Nc2nonc2N)n1 | i | i | i | i | i
Cc1cccc(C(=O)Nc2scc(-c3ccc(Br)cc3)c2C(=O)O)c1 | i | i | i | i | i
CCOC(=O)c1nc(C)nc(Sc2n[nH]c(-c3ccccc3)n2)c1C | i | i | i | i | i
COc1cccc(-c2cc3c(-n4cccc4)ncnc3o2)c1 | i | i | i | -7.1* | i
Cc1ccc(NC(=O)CN(C)C(=O)c2ccccc2Sc2ccccc2C#N)cc1 | i | i | i | i | i
COc1ccc(Cl)cc1-n1c(C)cc(C=O)c1C | i | i | 7.8* | i | i
CC(C)C(NC(=O)C(C)N1C(=O)c2ccccc2C1=O)c1ccccc1 (configuration not stated) | i | i | i | i | i
CCC(=O)c1ccc(OCC(=O)OCC(=O)NCCC2=CCCCC2)cc1 | i | i | i | i | i
Cc1cccc2cc(C(c3nnnn3CC3CCCO3)N3CCc4ccccc4C3)c(=O)[nH]c12 (configuration not stated) | nt | i | i | nt | -5.1*
Cc1cccc(-n2c(CNC(=O)c3ccc(S(=O)(=O)N(C)C)cc3)nnc2SCC(=O)Nc2ccc(F)cc2)c1 | i | i | i | -8.1* | i
COc1ccc(/C=C(\NC(=O)c2ccc(Cl)cc2)C(=O)NCC2CCCO2)cc1OC (configuration not stated) | i | i | i | i | i
CN(Cc1ccccc1)C1CCN(Cc2ccccc2[N+](=O)[O-])CC1 | i | i | i | i | i
Cn1c(=O)c([N+](=O)[O-])c(N2CCN(Cc3ccc4c(c3)OCO4)CC2)c2ccccc21 | i | i | i | -7.3* | i
N#C/C(=C/c1ccc(N2CCCCCC2)o1)c1cccc(F)c1 | i | i | i | i | i
SMILES | RGS4 inh | MrgX1 ag | MrgX1 PAM | RGS4 pot | MrgX1 antagonist
CC(C(=O)NCC1(c2ccccc2)CCCC1)N1CCOCC1 (configuration not stated) | i | i | i | i | i
Nc1ncc(-c2ccccc2)c(-c2ccc(O)cc2O)n1 | i | i | i | i | i
COc1cccc(N2CCN(C3CC(=O)N(c4ccc(F)c(Cl)c4)C3=O)CC2)c1 (configuration not stated) | i | i | i | i | i
N#CC1=C(N)SC(N)=C(C#N)C1CCC1CCCCC1 | i | i | i | i | -8.8*
c1ccc(Cc2noc(CN3CCCN(C4Cc5ccccc5C4)CC3)n2)cc1 | i | i | i | -7* | i
CCNC(=O)NC(=O)CSc1nc2ccccc2n1CCOC | i | i | i | i | i
O=C1Nc2ccccc2/C1=C/c1ccccc1Cl | i | i | i | i | i
Cc1cc(C(=O)N2CCCC(CCC(=O)N3CCN(c4ccccn4)CC3)C2)c(C)o1 (configuration not stated) | i | i | i | i | i
N#C/C(=C\c1ccc2c(c1)OCCO2)C(=O)Nc1nccs1 | i | 52* | i | i | i
COC1=C(c2ccccc2)C(=O)c2ccccc2C1=O | i | i | 7.2* | i | i
CC(=O)Nc1ccc(NC(=O)C(=O)c2cn(CC(=O)N3CCCC3)c3ccccc23)cc1 | i | i | i | i | i
COC(=O)CCCC(=O)N1CCCC(CNS(=O)(=O)c2ccc(OC)cc2)C1 (configuration not stated) | i | i | i | i | -4.6*
O=C(NNC(=O)c1ccc(-n2cncn2)c([N+](=O)[O-])c1)c1cccc(Cl)c1 | i | i | i | i | i
Cc1cccc(C)c1OCC(O)Cn1c2ccccc2c2ccccc21 (configuration not stated) | i | i | i | -7.1* | i
CCc1ccc(NC(=O)c2nc(S(=O)(=O)Cc3ccccc3)ncc2Cl)cc1 | i | i | i | i | i
COc1ccc(-c2csc(NC(=O)c3ccccc3F)c2C(=O)O)cc1 | i | i | i | i | i
CCN(CC#CCC(O)(c1ccccc1)C1CCCC1)C(C)C (configuration not stated) | i | i | i | -7.4* | i
CCOc1cc(/C=N/Nc2nc(-c3cccc(S(=O)(=O)N4CCCC4)c3)cs2)ccc1O | i | i | i | -8.8* | i
O=C1/C(=C/c2ccccn2)COc2ccccc21 | i | i | 6.7* | i | i
CCOC(=O)c1[nH]c2ccc(Br)cc2c1NC(=O)CCN1CCC(C)CC1 | i | i | i | i | i
Cc1ccc(S(=O)(=O)Oc2ccccc2/C=N/Nc2ccc(C(=O)O)cc2)cc1 | i | i | i | i | i
c1ccc2c(c1)[nH]c1c(N3CCCC3)ncnc12 | i | i | i | i | i
O=C(NNC(=O)c1cc(-c2cccc(Br)c2)nc2ccccc12)c1csc(N2CCOCC2)n1 | i | i | i | -7.6* | i
Cc1ccccc1OCCNc1cc(N2CCNCC2)ccc1[N+](=O)[O-] | 5.1* | 27* | i | i | i

High-throughput results (PubChem BioAssay)
